From ChEMBL document CHEMBL1123469, “Synthesis and activity of 6-aryl-3-(hydroxypolymethyleneamino)pyridazines in animal models of epilepsy” (1986)

Assays:
Format in all cases: functional
[1] = system: Mus musculus; assay: Evaluated for Bicuculline-induced lethality (anticonvulsant activity) when administered 100 mg/kg orally in mice.; details: route oral
Outline: (§1)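 Female Swiss albino CD1 mice (18-23 g), oral dosing (20 mL/kg); test compounds dissolved in dilute HCl (pH 3), reference drugs suspended in 5% gum tragacanth. Bicuculline challenge, scoring protection from seizures and from lethality. […] Weakly active agents reported as percent protected at the stated dose.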

[2] = system: Mus musculus; assay: Evaluated for the sedative property by the rotarod test at 100 mg/kg.
Outline: (§2)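 Motor coordination was tested on the rotorod in groups of 10 female Swiss CD1 mice (18-23 g). Drug or vehicle was given orally, test compounds in dilute HCl (pH 3), 60 min before testing.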

[3] = system: Mus musculus; assay: Evaluated for Bicuculline-induced seizures (anticonvulsant activity) when administered at 100 mg/kg orally in mice.; details: route oral
Outline: (§3)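 Female Swiss CD1 mice (18-23 g) were dosed orally at 20 mL/kg, test compounds in dilute HCl (pH 3) and references in gum tragacanth. Protection against bicuculline- or pentylenetetrazole-induced clonic/tonic seizures and lethality was scored.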

[4] = system: Mus musculus; assay: Anticonvulsant activity when administered 100 mg/kg orally in mice Maximal electroshock (MES); details: route oral
Outline: (§4)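 Female Swiss CD1 mice (18-23 g), groups of 10, were dosed orally at 20 mL/kg. Test compounds were given in dilute HCl (pH 3) and references in 5% gum tragacanth, 60 min before a 60-V alternating current for 0.3 s through corneal electrodes. Protection meant abolition of the hindlimb tonic extensor component.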

[5] = system: Mus musculus; assay: Evaluated for Bicuculline-induced lethality (anticonvulsant activity) when administered orally in mice.; details: po; outline: as §1
[6] = species on record: Mus musculus; assay: Sedative property by the rotarod test; outline: as §2
[7] = system: Mus musculus; assay: Evaluated for anticonvulsant activity when administered orally in mice by Maximal electroshock (MES).; details: po; outline: as §4
[8] = system: Mus musculus; assay: Evaluated for Bicuculline-induced seizures (anticonvulsant activity) when administered orally in mice.; details: po; outline: as §3
[9] = species on record: Papio hamadryas; assay: Antagonist activity to generalized seizures Photically induced seizures in senegalese Papio papio baboons
Outline: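 Naturally photosensitive baboons of both sexes (4-7 kg) were dosed orally, test compounds in dilute HCl (pH 3) and references in 5% gum tragacanth, at 4 mL/kg. They were photically stimulated at hourly intervals afterwards, and the myoclonic response was graded after Killam. Threshold active dose is the first dose that protected at least two of four animals for at least 2 h.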

[10] = system: Mus musculus; assay: Anticonvulsant activity in Clonic seizures when administered orally in mice; details: po; outline: as §3
[11] = system: Mus musculus; assay: Anticonvulsant activity in tonic seizures when administered orally in mice; details: po
[12] = species on record: Mus musculus; assay: Sedative properties by the rotarod test; outline: as §2
[13] = system: Mus musculus; assay: Anticonvulsant activity in Maximal electroshock (MES) when administered orally in mice; details: po; outline: as §4
[14] = species on record: Rattus norvegicus; assay: Antagonist activity to generalized seizures kindled amygdaloid seizures in rats
Outline: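 Male Sprague-Dawley rats (200-500 g), groups of 10, carried platinum electrodes in the right basolateral amygdala. They counted as kindled after stage-5 seizures on 3 consecutive days at 30-90 μA. A control stimulation was followed by an oral dose (5 mL/kg) and restimulation 1 h later. After-discharge duration and Racine seizure stage were compared with vehicle.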

Clc1ccccc1-c1ccc(N2CCC3(CC2)OCCO3)nn1
Protected [1]: 30%
Protected [2]: 0%
Protected [3]: 40%

N#Cc1cccc(-c2ccc(N3CCC(O)CC3)nn2)c1
Protected [4]: 33%
Protected [2]: 0%
Protected [3]: 10%

O=[N+]([O-])c1ccccc1-c1ccc(N2CCC(O)CC2)nn1
ED50 [5]: 57 mg/kg
Protected [2]: 0%

CNC(=O)OC1CCN(c2ccc(-c3ccccc3Cl)nn2)CC1
ED50 [5]: 9 mg/kg
ED50 [6]: 37 mg/kg

OC1CCN(c2ccc(-c3ccc(Cl)c(Cl)c3)nn2)CC1
Protected [1]: 20%
Protected [4]: 25%
Protected [2]: 100%
Protected [3]: 0%

O=[N+]([O-])c1cccc(-c2ccc(N3CCC(O)CC3)nn2)c1
Protected [1]: 20%
ED50 [7]: 79 mg/kg
Protected [2]: 30%
Protected [3]: 0%

Cc1ccccc1-c1ccc(N2CCC(O)CC2)nn1
ED50 [5]: 60 mg/kg
ED50 [8]: 40 mg/kg
ED50 [7]: 30 mg/kg

COc1ccc(-c2ccc(N3CCC(O)CC3)nn2)cc1
Protected [4]: 50%
Protected [2]: 0%
Protected [3]: 20%

OC1CCN(c2ccc(-c3ccccc3)nn2)CC1
ED50 [5]: 41 mg/kg
Protected [2]: 0%

CCCC(=O)OC1CCN(c2ccc(-c3ccccc3Cl)nn2)CC1
ED50 [5]: 30 mg/kg
Protected [2]: 0%

Cc1cccc(-c2ccc(N3CCC(O)CC3)nn2)c1
ED50 [5]: 50 mg/kg
ED50 [7]: 36 mg/kg
Protected [2]: 0%
Protected [3]: 30%

CCCCNC(=O)OC1CCN(c2ccc(-c3ccc(Cl)cc3)nn2)CC1
Protected [4]: 0%
Protected [2]: 0%
Protected [3]: 0%

C/N=C(\S)OC1CCN(c2ccc(-c3ccccc3Cl)nn2)CC1
ED50 [5]: 20 mg/kg
ED50 [8]: 20 mg/kg
ED50 [7]: 35 mg/kg

CCCCNC(=O)OC1CCN(c2ccc(-c3ccccc3Cl)nn2)CC1
Protected [4]: 20%
Protected [2]: 0%
Protected [3]: 0%

OC1CCN(c2ccc(-c3cccs3)nn2)CC1
Protected [4]: 0%
Protected [2]: 0%
Protected [3]: 0%

OC1CCN(c2ccc(-c3ccccc3F)nn2)CC1
ED50 [5]: 34 mg/kg
Protected [2]: 0%

CCC(=O)OC1CCN(c2ccc(-c3ccc(Cl)cc3Cl)nn2)CC1
ED50 [5]: 13 mg/kg
ED50 [8]: 16 mg/kg
ED50 [6]: 71 mg/kg
ED50 [7]: 50 mg/kg

OC1CCN(c2ccc(-c3ccc(Cl)cc3)nn2)CC1
Protected [1]: 70%
ED50 [7]: 29 mg/kg
Protected [2]: 40%
Protected [3]: 0%

CNC(=O)OC1CCN(c2ccc(-c3ccc(Cl)cc3)nn2)CC1
Protected [4]: 20%
Protected [2]: 0%
Protected [3]: 20%

CC(=O)OC1CCN(c2ccc(-c3ccc(Cl)cc3Cl)nn2)CC1
ED50 [5]: 8.3 mg/kg
ED50 [8]: 9.8 mg/kg
ED50 [6]: 70 mg/kg
ED50 [7]: 14 mg/kg

O=C(Nc1cccc(Cl)c1)OC1CCN(c2ccc(-c3ccccc3Cl)nn2)CC1
Protected [4]: 35%
Protected [2]: 0%
Protected [3]: 0%

O=C(OC1CCN(c2ccc(-c3ccccc3Cl)nn2)CC1)C1CC1
ED50 [5]: 71 mg/kg
Protected [4]: 60%
Protected [2]: 0%

CNC(=O)OC1CCN(c2ccc(-c3ccc(F)cc3)nn2)CC1
Protected [1]: 30%
ED50 [7]: 40 mg/kg
Protected [2]: 20%
Protected [3]: 40%

O=COC1CCN(c2ccc(-c3ccc(Cl)cc3Cl)nn2)CC1
ED50 [6]: 69 mg/kg
ED50 [7]: 24 mg/kg
Protected [3]: 50%

O=C1CCN(c2ccc(-c3ccccc3Cl)nn2)CC1
ED50 [5]: 25 mg/kg
Protected [2]: 40%

OC1CCN(c2ccc(-c3ccc(Cl)s3)nn2)CC1
Protected [4]: 30%
Protected [2]: 0%
Protected [3]: 50%

OC1CCCN(c2ccc(-c3ccccc3Cl)nn2)C1 (stereo not drawn)
Protected [4]: 15%
Protected [2]: 0%
Protected [3]: 0%

CNC(=O)OC1CCN(c2ccc(-c3ccc(Cl)cc3Cl)nn2)CC1
ED50 [5]: 1.4 mg/kg
ED50 [8]: 1.4 mg/kg
ED50 [6]: 20 mg/kg
ED50 [7]: 5.5 mg/kg

OC1CCN(c2ccc(-c3ccsc3)nn2)CC1
Protected [1]: 20%
Protected [4]: 80%
Protected [2]: 0%
Protected [3]: 10%

O=C(OC1CCN(c2ccc(-c3ccccc3Cl)nn2)CC1)c1ccc(Cl)cc1
Protected [4]: 0%
Protected [2]: 0%
Protected [3]: 0%

CNC(=O)OC1CCN(c2ccc(-c3ccc(Cl)c(Cl)c3)nn2)CC1
Protected [4]: 50%
Protected [2]: 0%
Protected [3]: 0%

OC1CCN(c2ccc(-c3ccc(F)cc3)nn2)CC1
Protected [2]: 50%
Protected [3]: 10%

O=[N+]([O-])c1ccc(-c2ccc(N3CCC(O)CC3)nn2)cc1
ED50 [5]: 57 mg/kg
ED50 [8]: 54 mg/kg
Protected [4]: 40%

Cc1cc(Cl)ccc1-c1ccc(N2CCC(O)CC2)nn1
ED50 [5]: 10 mg/kg
ED50 [8]: 10 mg/kg
ED50 [6]: 64 mg/kg
ED50 [7]: 10 mg/kg

CNC(=O)OC1CCN(c2ccc(-c3cccc(Cl)c3)nn2)CC1
Protected [1]: 0%
Protected [4]: 40%
Protected [2]: 0%
Protected [3]: 10%

CC(C)(C)C(=O)OC1CCN(c2ccc(-c3ccccc3Cl)nn2)CC1
Protected [4]: 0%
Protected [2]: 0%
Protected [3]: 0%

OC1CCN(c2ccc(-c3cccc(Cl)c3)nn2)CC1
Protected [1]: 40%
Protected [2]: 40%
Protected [3]: 10%

CNC(=O)OC1CCN(c2ccc(-c3cccs3)nn2)CC1
Protected [1]: 20%
Protected [4]: 10%
Protected [2]: 10%
Protected [3]: 0%

Cc1ccc(-c2ccc(N3CCC(O)CC3)nn2)c(Cl)c1
ED50 [5]: 16 mg/kg
ED50 [8]: 17 mg/kg
ED50 [6]: 48 mg/kg
ED50 [7]: 21 mg/kg

CCCC(=O)OC1CCN(c2ccc(-c3ccc(Cl)cc3Cl)nn2)CC1
ED50 [5]: 30 mg/kg
ED50 [8]: 31 mg/kg
ED50 [6]: 30 mg/kg
ED50 [7]: 50 mg/kg

CN(C)C(=O)OC1CCN(c2ccc(-c3ccccc3Cl)nn2)CC1
ED50 [5]: 1.1 mg/kg
ED50 [6]: 8.4 mg/kg

OC1CCN(c2ccc(-c3cccc(C(F)(F)F)c3)nn2)CC1
Protected [2]: 50%
Protected [3]: 0%

OC1CCN(c2ccc(-c3cccc4ccccc34)nn2)CC1
Protected [1]: 0%
Protected [2]: 0%
Protected [3]: 40%

Cc1ccc(-c2ccc(N3CCC(O)CC3)nn2)cc1
Protected [1]: 50%
ED50 [7]: 73 mg/kg
Protected [2]: 0%
Protected [3]: 0%

OC1CCN(c2ccc(-c3ccccc3Cl)nn2)C1 (stereo not drawn)
Protected [4]: 30%
Protected [2]: 0%
Protected [3]: 40%

NC(=O)N1c2ccccc2C=Cc2ccccc21 [CARBAMAZEPINE]
Threshold active dose [9]: 100 mg/kg
ED50 [5]: 16 mg/kg
ED50 [8]: 29 mg/kg
ED50 [10]: > 100 mg/kg
ED50 [11]: 21 mg/kg
ED50 [12]: 95 mg/kg
ED50 [13]: 21 mg/kg
Threshold active dose [14]: 10 mg/kg

OC1CCN(c2ccc(-c3ccc(Cl)cc3Cl)nn2)CC1 [ENDIXAPRINE]
Threshold active dose [9]: 50 mg/kg
ED50 [5]: 8.5 mg/kg
ED50 [8]: 8.5 mg/kg
ED50 [10]: 18 mg/kg
ED50 [11]: 11 mg/kg
ED50 [12]: 34 mg/kg
ED50 [13]: 14 mg/kg
Threshold active dose [14]: 20 mg/kg

OC1CCN(c2ccc(-c3ccccc3Cl)nn2)CC1 [LODAXAPRINE]
Threshold active dose [9]: 40 mg/kg
ED50 [5]: 34 mg/kg
ED50 [10]: 77 mg/kg
ED50 [11]: 29 mg/kg
ED50 [12]: 138 mg/kg
Threshold active dose [14]: 20 mg/kg
